Bioassay records (PubChem BioAssay)
Most compounds without a hit are left out; they make up all but 1.9% or so of the library.
IMP-1 inh: blocks Pseudomonas aeruginosa IMP-1 metallo-beta-lactamase | purified IMP-1, nitrocefin hydrolysis, epi-absorbance fluorescence | inhibition, % at 5.6 µM | 290,000 compounds, 0.45% hits;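 active means inhibition above the mean plus 3 SD of all compounds in the same screening run, cut at about 4.5% in these data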;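 further: 0% = IMP-1 with DMSO and 100% = DMSO wells lacking enzyme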
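System: purified recombinant IMP-1 beta-lactamase. Medium: Zinc- and detergent-supplemented HEPES buffer, pH 7.1. Compound: one 5.6 µM dose […]. Schedule: 15 min preincubation plus 25 min reaction at 25 °C. Technique: Epi-absorbance fluorescence, 480 nm excitation, 530 nm emission.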
UBC9 SUMO inh: inhibitors of human SUMOylation (UBC9) | P63279 | HTRF SUMOylation assay, SAE1/SAE2 + UBC9, in vitro | inhibition, % at 35 µM | 290,000 compounds, 0.36% hits | AID 2006; in the data active means inhibition above about 50%, passing the limit was not always enough; inconclusive means no clear call, values can overlap the other calls
CTSL1 counter: cathepsin L1 inhibition, PFM18AAP counter-screen. inhibition, % at 5.96 µM. AID 1906. recombinant F. hepatica cathepsin L1, Z-Leu-Arg-MCA fluorescence. 300,000 compounds, 0.49% hits;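 active means inhibition above the mean of all tested compounds plus 3 SD, set per screening campaign, cut at about 17% in these data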;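 further: 0% = plate median of test compound wells and 100% = 1 µM Z-Phe-Ala-diazomethylketone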
p-CIP stab down: p/CIP protein destabilization | F442A p/CIP-EGFP cells, EGFP fluorescence, 16 h | decrease of EGFP signal, % at 10 µM | 290,000 compounds, 0.01% hits;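 active means EGFP signal decrease of at least 30% at 10 µM or well 3 SD below plate mean, unless failing retest; inactive means the rest, including hits failing retest or dose response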
Target sequence (Q05BA5 1-1403): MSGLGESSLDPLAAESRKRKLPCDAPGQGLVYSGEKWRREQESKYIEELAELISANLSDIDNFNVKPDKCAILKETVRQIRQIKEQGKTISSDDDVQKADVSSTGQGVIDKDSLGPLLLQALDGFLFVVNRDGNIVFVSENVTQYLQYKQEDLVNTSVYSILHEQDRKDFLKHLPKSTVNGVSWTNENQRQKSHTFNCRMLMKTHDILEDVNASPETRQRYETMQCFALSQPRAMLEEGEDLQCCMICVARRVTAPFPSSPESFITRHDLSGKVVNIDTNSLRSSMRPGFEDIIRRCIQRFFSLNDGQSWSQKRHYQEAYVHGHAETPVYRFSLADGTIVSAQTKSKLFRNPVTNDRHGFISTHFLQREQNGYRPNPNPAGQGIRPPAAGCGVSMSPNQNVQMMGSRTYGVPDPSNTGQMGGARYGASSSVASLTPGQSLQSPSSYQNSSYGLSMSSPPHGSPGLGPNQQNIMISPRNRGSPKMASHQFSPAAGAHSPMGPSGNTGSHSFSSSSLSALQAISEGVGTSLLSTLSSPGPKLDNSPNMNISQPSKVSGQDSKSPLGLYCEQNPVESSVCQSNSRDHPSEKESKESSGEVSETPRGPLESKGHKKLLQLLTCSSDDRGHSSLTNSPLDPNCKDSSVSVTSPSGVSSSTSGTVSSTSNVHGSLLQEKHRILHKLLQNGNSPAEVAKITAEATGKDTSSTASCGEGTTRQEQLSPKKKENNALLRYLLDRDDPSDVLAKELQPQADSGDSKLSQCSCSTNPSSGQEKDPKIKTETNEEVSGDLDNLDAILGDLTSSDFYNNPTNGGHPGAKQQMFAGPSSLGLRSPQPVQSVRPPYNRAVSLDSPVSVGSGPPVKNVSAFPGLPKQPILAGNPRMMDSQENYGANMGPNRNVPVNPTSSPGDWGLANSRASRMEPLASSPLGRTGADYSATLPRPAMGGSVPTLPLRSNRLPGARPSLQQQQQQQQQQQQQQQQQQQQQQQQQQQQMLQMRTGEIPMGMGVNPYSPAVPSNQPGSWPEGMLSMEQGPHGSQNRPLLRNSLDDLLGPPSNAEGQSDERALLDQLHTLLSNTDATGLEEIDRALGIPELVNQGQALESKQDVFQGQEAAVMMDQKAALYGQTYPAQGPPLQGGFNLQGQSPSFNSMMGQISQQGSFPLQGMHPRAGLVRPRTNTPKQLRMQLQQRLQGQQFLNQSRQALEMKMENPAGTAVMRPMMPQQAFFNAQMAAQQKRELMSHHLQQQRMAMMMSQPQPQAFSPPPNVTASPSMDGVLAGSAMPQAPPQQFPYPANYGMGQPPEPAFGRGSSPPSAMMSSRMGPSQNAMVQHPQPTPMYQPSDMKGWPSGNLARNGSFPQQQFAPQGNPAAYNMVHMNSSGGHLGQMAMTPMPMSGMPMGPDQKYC
T cell modulator: T cell immune modulators affecting CD8 T cell-vesicle binding. 2C CD8+ T cell-vesicle binding, flow cytometry; stronger effect = lower value. response (vesicle binding), % at 7 µM. 330,000 compounds, 0.068% hits. AID 2052;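 active means response, share of CD8 T cells binding vesicles, and their 90th percentile fluorescence all below set limits, cut at about 80% in these data, passing the limit was not always enough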;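 further: values below 100% mean blocked vesicle binding to the CD8+ T cells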
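Assay system – 2C mouse CD8+ T cells · Also added – QL9-loaded Drosophila micro-vesicles · Timing – Cell–vesicle co-incubation 1.5 h at 37 °C, staining 20 min on ice · Signal – flow cytometry of vesicle-bound cells · Measure – percent CD8+ FL2 mean versus row control · Controls – Peptide-free naked vesicles (low) and QL9 vesicles with 0.7% DMSO vehicle (high)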
VIM-2 inh: blocks Pseudomonas aeruginosa VIM-2 metallo-beta-lactamase; purified VIM-2, nitrocefin hydrolysis, epi-absorbance fluorescence; inhibition, % at 5.6 µM; 290,000 compounds, 0.89% hits; AID 1527;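 active means inhibition above the mean of all tested compounds plus 3 SD, cutoff set per screening run, cut at about 7.5% in these data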;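 further: red hydrolysis product quenches plate fluorescence so inhibitors raise well fluorescence; 0% = enzyme with DMSO and 100% = DMSO without enzyme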
* hit, by the source's call; i = inactive; ? = inconclusive; . = not tested or not shown.

SMILES	IMP-1 inh	UBC9 SUMO inh	CTSL1 counter	p-CIP stab down	T cell modulator	VIM-2 inh
O=C(CN1CCN(CCN2C(=O)c3cccc4cccc(c34)C2=O)CC1)c1ccc(F)cc1	-3	-8	1	6	227	8.9*
Brc1ccccc1C1=Nn2c(nnc2-c2ccco2)SC1	-2	15	-3	-11	212	8.0*
CCOc1ccccc1NC(=O)C(c1ccccc1)N1CCN(CC(=O)N2CCCC2)CC1 (stereo not given)	.	.	.	.	488	.
COc1ccc(CCNCc2ccc(OCc3ccc(Cl)nc3)c(OC)c2)cc1OC	-2	13	-3	-20	101	-3
Cc1ccc2nc3c(c(Nc4cccc(O)c4)c2c1)CCC3	-2	-3	1	0	252	9.4*
Oc1oc(-c2ccccc2)nc1/C=N/c1ccccn1	-3	17	71*	-16	314	2
CC(=O)N(CCC(c1ccco1)C(C)C)Cc1ccc(OC(C)C)cc1 (stereo not given)	-1	3	17*	-7	172	0
CC1=CC2=C(OC1N(C)C)c1cccc3cccc(c13)C2=O (stereo not given)	7.3*	-2	2	-14	296	3
Cc1oc(/N=C/c2ccccc2O)c(C#N)c1C	-3	14	-8	-14	271	-1
Cc1ccc(S(=O)(=O)N2CCCCC2)cc1NC(=O)CCc1nc2ccccc2c(=O)[nH]1	.	.	-6	.	536	.
O=C(/C=C/c1ccco1)NC1CCCC1	-1	17	59*	-6	246	-3
C[C@H](CO)N1C[C@H](C)[C@@H](CN(C)C(=O)Nc2ccccc2)Oc2ccc(NS(=O)(=O)c3ccccc3)cc2C1=O	.	.	.	.	582	.
CC(C)CCN1CCC(n2nccc2NC(=O)c2ccc3c(c2)OCO3)CC1	-4	-1	-1	6	334	-2
Fc1cccc(Nc2c3c(nc4ccccc24)CCC3)c1	-2	12	-1	-16	306	4
Cc1cc(N2CCN(c3ccccn3)CC2)n2nc(C)nc2n1	-1	.	-1	.	268	10*
CCOC(=O)C1=NNC2C(=O)N(Cc3ccccc3)C(=O)C12 (stereo not given)	-3	-12	-2	-4	351	-3
c1ccc(Nc2nc(CSc3ncn[nH]3)cs2)cc1	-2	-8	35*	-1	536	-1
Cc1ccc(NC2=C/C(=N\S(=O)(=O)c3cccs3)c3ccccc3C2=O)c(C)c1	-4	18	88*	.	182	-4
O=C(CCN1C(=O)/C(=C\C=C\c2ccccc2)SC1=S)Nc1ccc(C(=O)O)cc1	8.4*	25	7	-16	340	-1
COc1ccc(CNC(=O)C(OC(C)=O)c2ccccn2)cc1 (stereo not given)	5.8*	12	-29	-2	445	-1
O=C1CC(c2ccccc2F)C2=C(COC2=O)N1 (stereo not given)	-3	-8	-2	-4	196	-5
CCOC(=O)CNc1ncnc2nc[nH]c12	-1	-4	2	-6	336	2
Cc1ccc(N2C(=O)[C@@H]3[C@H](C2=O)C2c4ccccc4C=CN2[C@@H]3C(=O)c2ccco2)cc1 (stereo not given in full)	3	45	.	-26	.	3
COc1ccccc1N1CCN(C(=O)C(=O)c2c[nH]c3ccccc23)CC1	-1	-10	6	-14	383	-2
CCCc1cc(NCc2ccccn2)n2c(nc3ccccc32)c1C#N	-3	17	5	-7	223	4
SMILES	IMP-1 inh	UBC9 SUMO inh	CTSL1 counter	p-CIP stab down	T cell modulator	VIM-2 inh
C[C@@H]1CN([C@H](C)CO)C(=O)c2cccc(NS(=O)(=O)c3ccccc3)c2O[C@H]1CN(C)C	.	.	.	.	181	.
S=c1[nH]nc(-c2ccc(Cl)cc2Cl)n1-c1ccc2c(c1)OCCO2	-5	3	2	-8	292	9.2*
CC(C)(CC(=O)O)CC(=O)NCc1c(Cl)cccc1Oc1ccccc1	0	21	-2	-6	629	0
NC(=O)C1CCN(C(=O)CCc2nc3ccccc3c(=O)[nH]2)CC1	-1	4	2	-1	208	0
COc1ccc(Oc2nc(C(F)(F)F)nc3ccccc23)cc1	-3	10	1	-5	257	4
O=C(CSc1ccc2nnc(-c3cccs3)n2n1)N1CCCC1	-5	20	0	7	385	8.1*
O=C(CCN1CCN(c2ccccc2F)CC1)Nc1cccc(F)c1	-3	19	3	-12	423	0
Cc1ccc2nc(Nc3ccc(F)cc3)c3nncn3c2c1	7.6*	-9	0	2	12	1
Cc1[nH]c2ccccc2c1/C=C/C(=O)c1ccncc1	0	4	2	-13	276	8.5*
Cc1ccc(Cl)c2c(N=Nc3ccccc3)c(O)[nH]c12	4.6*	20	.	-6	136	7
c1ccc(C2=Nn3c(nnc3-c3ccco3)SC2)cc1	0	-1	-2	3	152	8.3*
O=CN1N=C(c2ccccc2)CC1c1ccc(Cl)cc1 (stereo not given)	-2	11	2	-4	609	-1
O=c1oc(-c2ccc(O)c(O)c2)cc2cccc(O)c12	.	.	.	.	281	.
O=C(CCN1CCOCC1)NNC(=S)NC(=O)c1ccccc1	-5	6	-2	7	212	-5
CCCCn1c(N)c(Sc2ccccc2)c(=O)[nH]c1=O	5.0*	2	-4	1	558	-1
COc1cc(/C=C(\C#N)C(=O)c2c[nH]c3ccccc23)cc(OC)c1O	4.8*	9	-1	-65	244	-3
CC(=O)n1cc(/C=N/NC(N)=S)c2ccccc21	-5	7	95*	20	223	-3
Cc1ccc(C(=O)NCCN(C)C)cc1C	5.4*	3	8	0	352	-3
Clc1cccc(-c2ccc(CNCc3ccccn3)o2)c1	-6	5	0	-4	369	11*
CCC(C)Sc1cc(-c2nc3ccc(Cl)cn3c2NC2CCCCC2)ccc1OC (stereo not given)	.	.	.	.	288	.
Cc1ccc2nc3c(cc(C(=O)NCCc4ccccc4)c(=N)n3CCN3CCOCC3)c(=O)n2c1	-4	28	3	-19	443	0
Cc1ccc(NC(=S)N2CCC(c3ccc(C)cc3)C2)cc1 (stereo not given)	-2	5	54*	-5	318	-3
Cc1ccc(NC(=O)Nc2ccno2)cc1	-3	72*	-2	-9	i	-3
Cc1ccccc1-n1ncc2c1CC(C)(C)CC2NC(=O)C1=CC(=O)CC(C)(C)O1 (stereo not given)	-1	8	3	-5	350	-4
NC(=O)COC(=O)CSc1ccc2ccccc2c1	-1	8	-2	-5	243	0
